Data from ChEMBL document CHEMBL1125374, “Novel anticancer prodrugs of butyric acid. 2” (J Med Chem, 1992).

Tests used:
HL-60 = assay: Concentration required for 50% proliferation inhibition of human promyelocytic HL-60 cell line; type: functional, cell-based
Summary of the method: (§1)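 Cells grown in RPMI with 10% fetal calf serum and 2 mM glutamine at 37 °C, 5% CO2. HL-60 (human promyelocytic) and WEHI (murine myelomonocytic) cells exposed to a titration of compound for 24 h. [3H]thymidine pulsed at 1 µCi/well during the last 14 h. Acid-insoluble counts collected on glass-fibre filters. IC50 taken from percent incorporation vs log concentration. At least two independent experiments.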

B16-F10 [1] = assay: Effect on appearance of B16F10.9 colonies in semisolid agar at 1 mM; type: functional, Mus musculus
Summary of the method: (§2)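 B16F10.9 cells (10^3) plated in the upper layer of a 0.6 mL RPMI soft-agar bilayer. Lower layer: conditioned medium 40, FCS 10, horse serum 15, agar 0.5 (% v/v). Upper layer: FCS 20, horse serum 20, agar 0.36. Compound added to the upper layer. Aggregates of more than 20 cells scored as colonies by inverted microscope after 7 days.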

WEHI = assay: Concentration required for 50% proliferation inhibition of myelomonocytic WEHI cell line; type: functional, cell-based; conditions: Mus musculus; summary of the method: as §1
B16-F10 [2] = assay: Inhibitory activity on growth of B16F10.9 melanoma cell line; type: functional, cell-based; conditions: Mus musculus
Summary of the method: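 B16F10.9 melanoma cells (4 x 10^4) seeded in 35-mm dishes in RPMI/10% FCS at 37 °C, 5% CO2. Compound added 6 h after seeding. On day 4 cells detached in PBS with 1 mM EDTA and counted electronically. IC50 read from viable cell number vs log concentration.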

B16-F10 [3] = assay: Effect on metastases of B16F10.9 melanoma cells (intraperitoneally implanted) in B6C3F1/OLAC/HSD mice was observed after administration of 50 mg/kg dose; type: functional, Mus musculus; conditions: route intraperitoneal
B16-F10 [4] = assay: Effect on metastases of B16F10.9 melanoma cells (intravenously injected) in C57BL/6 mice was observed after administration of 100 mg/kg dose; conditions: route intraperitoneal
[5] = Lethal dose was determined; type: toxicity; conditions: mouse
Summary of the method: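 Acute toxicity in male and female BALB/c mice (3 experiments) and C57Bl mice (2 experiments), 6-8 weeks old, weighing 20 ± 0.5 g, in groups of 10. Each mouse got a single injection of 0.125-2.5 g/kg in propylene glycol, and LD50 was taken from mortality.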

B16-F10 [6] = assay: Effect on metastases of B16F10.9 melanoma cells (intravenously injected) was observed after administration of 50 mg/kg dose; conditions: route intraperitoneal
B16-F10 [7] = assay: Effect on metastases of B16F10.9 melanoma cells (intravenously injected) in C57BL/6 mice was observed after administration of 100 mg/kg dose; conditions: route intraperitoneal; remark: listed apart in the source
B16-F10 [8] = assay: Effect on metastases of B16F10.9 melanoma cells (intravenously injected) in C57BL/6 mice was observed after administration of 25 mg/kg dose; conditions: route intraperitoneal
B16-F10 [9] = assay: Effect on metastases of B16F10.9 melanoma cells (intravenously injected) in C57BL/6 mice was observed after administration of 12.5 mg/kg; conditions: route intraperitoneal
B16-F10 [10] = assay: Effect on appearance of B16F10.9 colonies in semisolid agar; type: functional, cell-based; conditions: Mus musculus; summary of the method: as §2
B16-F10 [11] = assay: Effect on metastases of B16F10.9 melanoma cells (intravenously injected) in C57BL/6 mice was observed after administration of 25 mg/kg dose; conditions: route intraperitoneal; remark: listed apart in the source
B16-F10 [12] = assay: Effect on metastases of B16F10.9 melanoma cells (intravenously inoculated) in C57BL/6 mice was observed after administration of 12.5 mg/kg dose; conditions: route intravenous

CCCC(=O)O [BUTYRIC ACID]
IC50 (HL-60): 1520 µM
Decrease (B16-F10 [1]): 22%
IC50 (WEHI): 850 µM
IC50 (B16-F10 [2]): 933 µM

O=P1(N(CCCl)CCCl)NCCCO1 (stereo not drawn) [CYCLOPHOSPHAMIDE ANHYDROUS]
No. of lung lesions (B16-F10 [3]): 56.38

CCCC(=O)OCOC(=O)C(C)(C)C [AN-9]
Lung weight (B16-F10 [4]): 0.269 g
IC50 (HL-60): 49.5 µM
LD50 [5]: 1360 mg/kg
Lung weight (B16-F10 [6]): 0.0929 g
No. of lung lesions (B16-F10 [7]): 140
No. of lung lesions (B16-F10 [3]): 66.6
No. of lung lesions (B16-F10 [8]): 72.38
No. of lung lesions (B16-F10 [9]): 97.89
IC50 (WEHI): 75 µM
IC50 (B16-F10 [10]): 60 µM
Lung weight (B16-F10 [11]): 0.135 g
Lung weight (B16-F10 [12]): 0.1571 g
IC50 (B16-F10 [2]): 82 µM
